The pIC50 is the IC50 on a negative log10 scale, so that one unit is a factor of ten.

IC50 data for three molecules are collected here from ChEMBL document CHEMBL1128278, “Design, synthesis, and structure--activity relationship studies for a new imidazole series of J774 macrophage specific acyl-CoA:cholesterol acyltransferase (ACAT) inhibitors” (J Med Chem, 1995).

pIC50: −log10 of the molar value.

Assay [1] addresses T1, Sterol O-acyltransferase 1 (Rattus norvegicus, UniProt O70536).
T1 sequence (O70536 whole entry): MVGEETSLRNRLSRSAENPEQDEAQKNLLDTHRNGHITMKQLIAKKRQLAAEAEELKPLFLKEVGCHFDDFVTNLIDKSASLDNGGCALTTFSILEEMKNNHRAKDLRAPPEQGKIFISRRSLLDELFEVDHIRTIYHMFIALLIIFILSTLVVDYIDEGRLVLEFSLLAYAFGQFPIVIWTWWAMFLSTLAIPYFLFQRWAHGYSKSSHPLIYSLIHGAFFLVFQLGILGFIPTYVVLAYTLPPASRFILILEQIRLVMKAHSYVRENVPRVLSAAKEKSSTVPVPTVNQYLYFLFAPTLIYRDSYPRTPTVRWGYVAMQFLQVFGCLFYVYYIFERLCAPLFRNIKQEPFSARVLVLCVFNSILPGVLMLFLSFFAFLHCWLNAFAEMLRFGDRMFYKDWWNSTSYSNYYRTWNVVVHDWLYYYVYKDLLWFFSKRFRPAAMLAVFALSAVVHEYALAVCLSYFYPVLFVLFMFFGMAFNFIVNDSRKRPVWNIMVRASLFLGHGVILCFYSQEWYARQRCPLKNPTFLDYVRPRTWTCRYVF
Description: Concentration required to inhibit 50% activity of Acyl coenzyme A:cholesterol acyltransferase 1 in vitro using rat liver microsome. As to conditions: read-out: IC50. It is filed as microsomes. An outline of the steps:
(§1)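 Rat liver microsomes; ACAT activity read as [14C]cholesteryl oleate formed from [14C]oleoyl-CoA (pmol/min/mg). Inhibitors added in 5 µL DMSO. Duplicate assays with at least four inhibitor concentrations bracketing the IC50; IC50 is the concentration giving 50% inhibition of ACAT activity. Average range of replicates ±17%.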
In general terms: Microsomes from liver hold many membrane-bound enzymes, among them those of drug oxidation.

The nature of assay [2]: Acyl coenzyme A:cholesterol acyltransferase inhibition in cell culture measured in murine IC-21 macrophages.
A short description of assay [3]: Acyl coenzyme A:cholesterol acyltransferase inhibition in cell culture measured in murine J774 macrophages.
In the next assay the test system is J774. Description: Concentration required to inhibit 50% activity of J774 macrophage cholesterol esterification. As to conditions: Mus musculus. It is filed as functional, cell-based. Put shortly: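 Intact J774A.1 cells, seeded at 3 x 10^4 cells/cm2 and grown 36 h, then loaded 17 h with ac-LDL in 10% FBS-DMEM. Inhibitors in DMSO (1.0% final) for 4 h, with [14C]oleate–BSA for the last 2 h. Cholesteryl ester separated by TLC and counted (nmol/h/mg Lowry protein).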

Assay [4] can be described thus: Acyl coenzyme A:cholesterol acyltransferase activity was determined in J774 macrophages by measuring the formation of labeled cholesteryl oleate (pmol/midmg) from [14C]oleoyl-CoA. The class given is functional. Put shortly: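 J774 cells grown in high-glucose DMEM with 10% FBS at 37 °C, 6% CO2, then harvested for microsome preparation. ACAT activity in these microsomes measured as in the hepatic assay, as [14C]cholesteryl oleate formed from [14C]oleoyl-CoA, with inhibitors in DMSO. IC50 taken as the concentration giving 50% inhibition.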

Assay [5] has as its target T1, Sterol O-acyltransferase 1. Briefly: ACAT activity was determined in rat hepatic microsomes by measuring the formation of labeled cholesteryl oleate (pmol/midmg) from [14C]oleoyl-CoA. It is filed as functional, Liver. An outline of the steps:
as §1

Turning to `CCCCN(C)CCN(CCOCCSc1nc(-c2ccc(OC)cc2)c(-c2ccc(OC)cc2)[nH]1)C(=O)Nc1ccc(F)cc1F`, the pIC50 was 5.82 in assay [1] and 6.20 in assay [2].
Consider `CCCCCCCN(CCCCCSc1nc(-c2ccccc2)c(-c2ccccc2)[nH]1)C(=O)Nc1ccc(F)cc1F` [LECIMIBIDE], for which the negative-log IC50 (pIC50) in assay [3] is 6.00; in the assay on J774, 6.00; in assay [4], 7.60.
Turning to `CCCCCCCN(CCCCCSc1nc(-c2ccc(N(C)C)cc2)c(-c2ccc(N(C)C)cc2)[nH]1)C(=O)NC(C)C`, the pIC50 in assay [3] is 8.52; in assay [1], 7.10; in assay [5], 7.10; in the assay with J774, 8.40; in assay [4], 9.22.
